These results are taken from paper PMC9104225 (ACS chemical biology, 2021).

Data set [1] addresses T1, Cathepsin L (Homo sapiens, UniProt P07711). The experiment in a line: Specificity of inhibitors: cathepsin L activity with Z-Phe-Arg-AMC. Particulars: for IC50: pH 4.6, without pre-incubation. It is filed as biochemical.
A further data set concerns the target T2, Cathepsin K (Homo sapiens, UniProt P43235).
T2 sequence (P43235 115-329): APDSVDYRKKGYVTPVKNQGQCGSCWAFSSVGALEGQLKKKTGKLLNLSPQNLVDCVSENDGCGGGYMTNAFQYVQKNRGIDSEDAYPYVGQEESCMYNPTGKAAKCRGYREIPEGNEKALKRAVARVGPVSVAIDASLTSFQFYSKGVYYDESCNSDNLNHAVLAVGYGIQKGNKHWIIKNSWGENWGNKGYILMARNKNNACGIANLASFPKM
Briefly: Specificity of inhibitors: cathepsin K activity with Z-Phe-Arg-AMC. In kind it is biochemical. Particulars: for % inhibition: pH 4.6, at 16 μM (16,000 nM) inhibitor.

Data set [2] concerns the target T3, cathepsin B (Homo sapiens, UniProt P07858). The experiment in a line: Cathepsin B inhibition, fluorogenic assay with Z-Phe-Arg-AMC substrate. It is filed as biochemical. Particulars: for Ki: irreversible inhibitor KI, mean ± SD; for reduction of cathepsin B activity with Z-Phe-Arg-AMC as substrate: 64 nM inhibitor.
The target in data set [3] is T4, Cathepsin V (Homo sapiens, UniProt O60911). The experiment in a line: Specificity of inhibitors: cathepsin V activity with Z-Phe-Arg-AMC. It is filed as biochemical. Particulars: for IC50: without pre-incubation.
The target of a further data set is Cathepsin S (Homo sapiens, UniProt P25774). The experiment in a line: Specificity of inhibitors: cathepsin S activity with Z-Phe-Arg-AMC. It is filed as biochemical. The note with it: for % inhibition / IC50: Cathepsin S; for % inhibition: at 16 μM (16,000 nM) inhibitor; for IC50: without pre-incubation.
A further data set has as its target Cathepsin H (Homo sapiens, UniProt P09668). The experiment in a line: Specificity of inhibitors: cathepsin H activity with Arg-AMC. It is filed as biochemical.
A further data set addresses Cathepsin X (Homo sapiens, UniProt Q9UBR2). In kind it is biochemical. Particulars: pH 4.6, without pre-incubation.
In a further data set the target is Cathepsin C (Homo sapiens, UniProt P53634). The experiment in a line: Specificity of inhibitors: cathepsin C activity with Gly-Arg-AMC. In kind it is biochemical. The note with it: for IC50: Cathepsin C, without pre-incubation.
Data set [4] concerns the target cathepsin B activity in human neuroblastoma cell lysate (Homo sapiens, UniProt P07858). The experiment in a line: Cathepsin B activity in neuroblastoma cell homogenate in presence of inhibitors. It is filed as biochemical. Particulars: 1 μM inhibitor; SHSY5Y homogenate; Z-Arg-Arg-AMC substrate; pH 5.5. The method in brief:
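SHSY5Y cells were grown in 50% MEMalpha/50% F12-K with 10% heat-inactivated FBS at 37 °C under 5% CO2. They were collected in 0.32 M sucrose and freeze-thawed to give homogenate. CA-074-sensitive activity was taken as cathepsin B. Protein was measured by DC assay. Output is nmol AMC/μg/min, mean ± SD, Student's t-test.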

Data set [5] deals with intracellular cathepsin B in SHSY5Y human neuroblastoma cells (Homo sapiens, UniProt P07858). It is filed as cell-based. Particulars: 50 μM, 6 hrs. The method in brief: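 Intact SHSY5Y cells were treated with test compound for 6 h at 37 °C. They were washed 3× in PBS, homogenised in 0.32 M sucrose and freeze-thawed. Cathepsin B activity was taken as the CA-074-sensitive fraction, normalised to DC-assay protein. Output is nmol AMC/μg/min, mean + SD, n=6, t-test.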

For data set [6], the target named is T1, Cathepsin L. The experiment in a line: Specificity of peptide-AMC substrates: cleavage by cathepsin L. It is filed as biochemical.
Data set [7] concerns the target T4, Cathepsin V. The experiment in a line: Specificity of peptide-AMC substrates: cleavage by cathepsin V. In kind it is biochemical.
Data set [8] deals with T3, cathepsin B. Briefly: pH profile of cathepsin B activity with peptide-AMC substrates. Particulars: substrate 60 μM, pH 2 to 9. It is filed as biochemical. The method in brief:
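Activated cathepsin B (0.04 ng/μL) was run with 60 μM of each peptide-AMC substrate. Buffers were 50 mM citrate phosphate at pH 2.2–7.4 in 0.4-unit steps plus pH 7.2, and 50 mM Tris-HCl at pH 7.4–9.0. Assays ran at 25 °C with ex360/em460. Activity was taken as RFU/sec, the highest slope over 10 consecutive readings. Results are mean ± SEM, n=3.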

[9] abbreviates: cathepsin B, pH 4.6, without preincubation, Z-Phe-Arg-AMC 40 μM.
[10] abbreviates: cathepsin B, pH 7.2, without preincubation, Z-Phe-Arg-AMC 40 μM.
[11] abbreviates: pH not stated in the sentence for Z-Glu-Lys-AMC, pH 4.6 for Z-Phe-Arg-AMC.

Residues, ends and D or L forms follow the SMILES beside them. *: point of attachment. AMC = Cc1cc(=O)oc2cc(N*)ccc12; Cbz = O=C(OCc1ccccc1)*

Sequence of Cathepsin S (P25774 115-331): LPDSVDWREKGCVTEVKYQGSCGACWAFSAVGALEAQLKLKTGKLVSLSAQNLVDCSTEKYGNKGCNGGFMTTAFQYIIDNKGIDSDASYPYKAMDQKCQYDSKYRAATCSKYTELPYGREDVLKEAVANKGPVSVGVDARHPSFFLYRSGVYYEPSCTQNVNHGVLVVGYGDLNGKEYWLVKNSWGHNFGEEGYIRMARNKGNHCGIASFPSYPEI
Sequence of Cathepsin C (P53634 25-134 limits assumed): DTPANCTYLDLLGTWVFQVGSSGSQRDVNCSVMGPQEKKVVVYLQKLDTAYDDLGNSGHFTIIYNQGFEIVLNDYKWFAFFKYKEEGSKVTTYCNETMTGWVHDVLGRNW
Sequence of Cathepsin C (P53634 231-394 limits assumed): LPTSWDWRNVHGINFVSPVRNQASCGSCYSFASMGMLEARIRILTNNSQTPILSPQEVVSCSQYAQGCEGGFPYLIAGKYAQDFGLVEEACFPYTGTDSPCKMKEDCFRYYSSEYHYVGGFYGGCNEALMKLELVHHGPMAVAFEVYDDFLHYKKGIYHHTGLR
Sequence of Cathepsin C (P53634 395-463 limits assumed): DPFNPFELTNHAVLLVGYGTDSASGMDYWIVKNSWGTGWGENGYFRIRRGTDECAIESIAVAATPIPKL
T1 sequence (P07711 114-333): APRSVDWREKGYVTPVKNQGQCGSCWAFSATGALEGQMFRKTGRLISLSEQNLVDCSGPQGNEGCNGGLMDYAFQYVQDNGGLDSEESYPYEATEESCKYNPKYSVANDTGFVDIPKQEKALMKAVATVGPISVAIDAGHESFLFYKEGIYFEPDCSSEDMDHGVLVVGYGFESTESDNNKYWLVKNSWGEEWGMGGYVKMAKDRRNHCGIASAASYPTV
T4 sequence (O60911 114-334): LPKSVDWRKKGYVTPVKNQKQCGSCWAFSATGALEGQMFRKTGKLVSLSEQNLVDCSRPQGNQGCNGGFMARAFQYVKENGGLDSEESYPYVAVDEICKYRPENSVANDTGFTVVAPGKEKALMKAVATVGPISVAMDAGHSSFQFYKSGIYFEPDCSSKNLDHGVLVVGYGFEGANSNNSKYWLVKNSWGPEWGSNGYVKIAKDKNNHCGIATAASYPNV
Sequence of Cathepsin H (P09668 116-335 limits assumed, other chains not shown): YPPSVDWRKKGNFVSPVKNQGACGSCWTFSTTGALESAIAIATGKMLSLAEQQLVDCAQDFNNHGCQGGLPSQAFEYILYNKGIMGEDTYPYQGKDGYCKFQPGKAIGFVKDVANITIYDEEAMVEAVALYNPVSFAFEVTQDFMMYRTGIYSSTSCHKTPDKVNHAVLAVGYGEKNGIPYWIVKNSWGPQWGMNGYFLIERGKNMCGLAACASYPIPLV
Sequence of Cathepsin X (Q9UBR2 62-303): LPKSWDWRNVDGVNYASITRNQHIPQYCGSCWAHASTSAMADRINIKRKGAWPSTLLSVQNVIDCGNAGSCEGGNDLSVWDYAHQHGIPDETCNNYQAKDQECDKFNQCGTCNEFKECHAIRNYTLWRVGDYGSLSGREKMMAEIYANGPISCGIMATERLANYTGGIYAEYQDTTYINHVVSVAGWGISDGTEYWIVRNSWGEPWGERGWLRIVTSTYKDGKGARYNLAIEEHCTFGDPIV

With `Cc1cccc(C)c1C(=O)OCC(=O)C(CCCCN)NC(=O)C(CCC(=O)O)NC(=O)OCc1ccccc1` (stereo not drawn) [Z-Glu-Lys-AOMK], the “% inhibition” value on Cathepsin L [1] (pH 4.6, at 16 μM (16,000 nM) inhibitor) is 23%; at Cathepsin K, 10%; at Cathepsin V [3] (Cathepsin V, pH 7.2, at 16 μM (16,000 nM) inhibitor), 10%; at Cathepsin S (pH 4.6) it was 26%; at Cathepsin S (pH 7.2) it was 30%. In addition, the concentration for half-maximal inhibition (IC50) is over 16 µM against Cathepsin L [1]; over 16 µM against Cathepsin K (pH 4.6, without pre-incubation); over 16 µM at Cathepsin K (pH 7.2, without pre-incubation); 1100 nM on cathepsin B [2] (setting [9]); 320 ± 45 nM against cathepsin B [2] (setting [10]); 1900 nM at Cathepsin V [3] (Cathepsin V, pH 4.6). Besides, the IC50 was over 16000 nM against Cathepsin V [3] (Cathepsin V, pH 7.2); over 16 µM against Cathepsin S (pH 4.6); over 16 µM against Cathepsin S (pH 7.2); over 16 µM against Cathepsin H (pH 4.6, without pre-incubation); over 16 µM on Cathepsin H (pH 7.2, without pre-incubation); over 16 µM on Cathepsin X. For the same compound, the IC50 against Cathepsin C (pH 4.6) was found to be 8.6 µM; on Cathepsin C (pH 7.2) it was 12 µM. For the same compound, the kinact/KI on cathepsin B [2] (cathepsin B, pH 4.6) was 2000 M⁻¹ s⁻¹; at cathepsin B [2] (cathepsin B, pH 7.2) it was 8200 M⁻¹ s⁻¹. Moreover, the Ki is 7.9 µM at cathepsin B [2] (cathepsin B, pH 4.6) and 2.3 µM at cathepsin B [2] (cathepsin B, pH 7.2). The “fold more potent for cathepsin B than cathepsin C (IC50)” value on Cathepsin C (pH 7.2) was determined as 38 fold.

For the compound `Cc1cccc(C)c1C(=O)OCC(=O)[C@H](CCCCN)NC(=O)[C@H](CCCN=C(N)N)NC(=O)OCc1ccccc1` [Z-Arg-Lys-AOMK], the IC50 against Cathepsin L [1] was over 16 µM; against Cathepsin K (pH 4.6, without pre-incubation), over 16 µM; against Cathepsin K (pH 7.2, without pre-incubation), over 16 µM; against cathepsin B [2] (setting [9]), 1500 nM; against cathepsin B [2] (cathepsin B, pH 6.8), 22 nM; against cathepsin B [2] (setting [10]) it was 20 ± 8.3 nM. The IC50 at Cathepsin V [3] (Cathepsin V, pH 7.2) was 440 nM; against Cathepsin S (pH 4.6) it was over 16 µM; against Cathepsin S (pH 7.2), 2.2 µM; against Cathepsin H (pH 4.6, without pre-incubation), over 16 µM; on Cathepsin H (pH 7.2, without pre-incubation), over 16 µM; on Cathepsin X, over 16 µM. Besides, the IC50 against Cathepsin C (pH 4.6) was over 16 µM; against Cathepsin C (pH 7.2), 0.85 µM. For the same compound, the “% inhibition” value on Cathepsin K is listed as “no inhibition”. Also, the “reduction of cathepsin B activity with Z-Phe-Arg-AMC as substrate” value was determined as 5% at cathepsin B [2] (pH 4.6) and 93% at cathepsin B [2] (pH 7.2). The kinact/KI at cathepsin B [2] (cathepsin B, pH 4.6) is 1800 M⁻¹ s⁻¹; at cathepsin B [2] (cathepsin B, pH 7.2), 110000 M⁻¹ s⁻¹. Moreover, the Ki on cathepsin B [2] (cathepsin B, pH 4.6) was 15 µM; at cathepsin B [2] (cathepsin B, pH 7.2), 0.13 ± 0.05 µM. In addition, the “fold greater potency at pH 7.2 compared to pH 4.6 (KI values)” value on cathepsin B [2] (cathepsin B, ratio of KI at pH 4.6 and pH 7.2) was found to be 115 fold. In addition, the “fold more potent for cathepsin B than cathepsin V (IC50)” value on Cathepsin V [3] (pH 7.2) is listed as 22 fold. Moreover, the “fold more potent for cathepsin B than cathepsin S (IC50)” value at Cathepsin S (pH 7.2) worked out at 110 fold. The “inhibition at 16 μM” value on Cathepsin H (pH 4.6, at 16 μM inhibitor) is reported as “no inhibition”. Also, the “inhibition of proteolytic (cathepsin B) activity in cell lysate” value in [4] is “completely inhibited”. The “fold more potent for cathepsin B than cathepsin C (IC50)” value at Cathepsin C (pH 7.2) is 43 fold. Moreover, the cell permeability entry in data set [5] was “cell permeable”.

For the compound `Cc1cc(=O)oc2cc(NC(=O)C(CCCN=C(N)N)NC(=O)C(Cc3ccccc3)NC(=O)OCc3ccccc3)ccc12` (stereo not drawn) [Z-Phe-Arg-AMC, reference compound] (Cbz-Phe-Arg-{AMC}; configuration not given here), at Cathepsin L [6] (setting [11]), the “substrate activity for cathepsin L” value is on record as “cleaved”. The “substrate activity for cathepsin V” value on Cathepsin V [7] (setting [11]) is “cleaved”.

Consider `CCCNC(=O)[C@H]1O[C@@H]1C(=O)N[C@H](C(=O)N1CCC[C@H]1C(=O)O)[C@@H](C)CC` [CA-074, reference compound], for which the “inhibition of proteolytic (cathepsin B) activity in cell lysate” value in data set [4] is listed as “completely inhibited”.

Consider `Cc1cc(=O)oc2cc(NC(=O)[C@H](CCCCN)NC(=O)[C@H](CCC(=O)O)NC(=O)OCc3ccccc3)ccc12` [Z-Glu-Lys-AMC] (Cbz-Glu-Lys-{AMC}), for which the “substrate activity for cathepsin L” value on Cathepsin L [6] (setting [11]) is on record as “no activity”. The “pH of maximal (optimal) hydrolysis by cathepsin B” value on cathepsin B [8] was determined as 4.6 pH. The “substrate activity for cathepsin V” value on Cathepsin V [7] (setting [11]) is “no activity”.

In the case of `Cc1cc(=O)oc2cc(NC(=O)[C@H](CCCCN)NC(=O)[C@H](CCCNC(=N)N)NC(=O)OCc3ccccc3)ccc12` [Z-Arg-Lys-AMC] (Cbz-Arg-Lys-{AMC}), the “substrate activity for cathepsin L” value at Cathepsin L [6] (pH 7.2) is listed as “no activity”. Further, the “pH of maximal (optimal) hydrolysis by cathepsin B” value on cathepsin B [8] was determined as 7.8 pH. At Cathepsin V [7] (pH 7.2), the “substrate activity for cathepsin V” value is “no activity”.

The % inhibition is how much of the control response was suppressed. High values mean strong suppression, low ones little suppression. In general, IC50 refers to the point on the concentration scale where inhibition reaches its midpoint. A lower IC50 goes with inhibition by little substance. The term kinact/KI denotes the maximal inactivation rate divided by the concentration that gives half of it.
